Published values from different studies.
Protocols differ between the studies behind these lines.
Target: Serine/threonine-protein kinase SIK3 (SIK3, Homo sapiens, UniProt Q9Y2K2)

| Structure (SMILES) | assay | conditions | remaining binding |
| --- | --- | --- | --- |
| N[C@H]1CCN(c2nccc(-c3cnn4ncccc34)n2)C1 | binding | 1 µM | 100% |
| COc1cnc(Nc2cccc(S(N)(=O)=O)c2)nc1N1CCN(c2ccccc2)C(=O)C1 | binding, competition with immobilised ligand | 1 µM | 90% |
| COc1ncc2cc3ccccc3nc2c1C#N | cell-free assay, competition with immobilised ligand | 5 µM | 88% |
| CCS(=O)(=O)c1cc2cc(C[C@](O)(CC(C)(C)c3ccc(F)cc3C(N)=O)C(F)(F)F)[nH]c2cn1 | cell-free assay, competition with immobilised ligand | 1 µM | 85% |
| CN(CCCC(F)(F)F)c1nccc(-c2cnn3ncccc23)n1 | binding | 1 µM | 100% |
| O=C(c1ccc(Nc2nccc(-c3cc4ccccc4s3)n2)cc1)N1CCC(N2CCCC2)CC1 | binding, competition with immobilised ligand | 1 µM | 65% |
| F[C@@H]1CCN(c2nccc(-c3cnn4ncccc34)n2)C1 | binding | 1 µM | 74% |
| Cc1cnc(Nc2ccc(C(=O)N3CCC(N4CCCC4)CC3)cc2)nc1-c1cc2ccccc2s1 | binding, competition with immobilised ligand | 1 µM | 61% |
| CN(c1nccc(-c2cnn3ncccc23)n1)C1CC1 | binding | 1 µM | 100% |
| NS(=O)(=O)c1cc(NC(=O)Cc2ccccc2)ccc1Oc1cccc(Cl)c1 | cell-free assay, competition with immobilised ligand | 1 µM | 87% |
| c1cncc(-c2cccc(Nc3nccc(NC4CCCCC4)n3)c2)c1 | binding, competition with immobilised ligand | 10 µM | 83% |
| C[C@@H]1CCN(c2nccc(-c3cnn4ncccc34)n2)C1 | binding | 1 µM | 31% |
| CN(C)CC#Cc1ccc(OCCCc2sc(N3CCc4cccc(C(=O)Nc5nc6ccccc6s5)c4C3)nc2C(=O)O)c(F)c1 | cell-free assay, competition with immobilised ligand | 1 µM | 77% |
| COc1ccnn2ncc(-c3ccnc(N(C)C)n3)c12 | binding | 1 µM | 78% |
| CC(=O)Nc1c(C(C)=O)c(=O)n(C)c2nc(-c3ccc(Cl)cc3Cl)c(-c3ccc(Cl)cc3)cc12 | cell-free assay, competition with immobilised ligand | 1 µM | 100% |
| O=C(Nc1c[nH]nc1C(=O)NC1CCNCC1)c1cc(F)cc(F)c1 | binding, competition with immobilised ligand | 1 µM | 66% |
| CCCCN(CCCC)C(=O)CN1C[C@H](c2cc(OC)c3c(c2)OCO3)[C@@H](C(=O)O)[C@@H]1CC(C)(C)CCC | cell-free assay, competition with immobilised ligand | 1 µM | 60.5% |
| O=C(NCCCN1CCOCC1)c1ccc(Nc2nccc(-c3cc4ccccc4s3)n2)cc1 | binding, competition with immobilised ligand | 1 µM | 95% |
| O=C(O)[C@H]1[C@H](Cn2nnc3ccccc3c2=O)CC[C@@H]1C(=O)c1ccc(OCCC2CCOCC2)cc1 | cell-free assay, competition with immobilised ligand | 1 µM | 61% |
| FC(F)(F)Oc1cccc(-c2cnc3ccc(-c4ccncc4)nn23)c1 | cell-free assay, competition with immobilised ligand | 5 µM | 66% |
